Consider 3 compounds from ChEMBL document CHEMBL4725360, “Optimization of Acetazolamide-Based Scaffold as Potent Inhibitors of Vancomycin-Resistant Enterococcus” (J Med Chem, 2020).

Data set [1] has as its system Enterococcus faecium. The data set is described as follows: Antibacterial activity against Enterococcus faecium HM965 incubated for 18 to 20 hrs under aerobic condition by CLSI protocol based broth microdilution assay. The class given is functional. As to conditions: time hrs 18-20. Put shortly:
(§1)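 Broth microdilution per CLSI. Strains grown aerobically overnight on trypticase soy agar at 37 °C. Inoculum set to 0.5 McFarland, diluted in trypticase soy broth to about 5 × 10⁵ CFU/mL. Agents serially diluted, plates incubated aerobically at 37 °C for 18–20 h. MIC is the lowest concentration with no visible growth. Compound stocks 10 mg/mL in DMSO.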
For orientation: In broth dilution the organism is exposed to a series of concentrations in liquid medium.

Data set [2] concerns Enterococcus faecium. The data set is described as follows: Antibacterial activity against Enterococcus faecium NR-31972 incubated for 18 to 20 hrs under aerobic condition by CLSI protocol based broth microdilution assay. The class given is functional. As to conditions: time hrs 18-20. In a few lines:
as §1

For data set [3], the system named is Enterococcus faecium. Description: Antibacterial activity against Enterococcus faecium NR-32052 incubated for 18 to 20 hrs under aerobic condition by CLSI protocol based broth microdilution assay. The class given is functional. The note with it: time hrs 18-20. In a few lines:
as §1

The subject of data set [4] is Enterococcus faecalis. Description: Antibacterial activity against Enterococcus faecalis HM-335 incubated for 18 to 20 hrs under aerobic condition by CLSI protocol based broth microdilution assay. The class given is functional. The note with it: time hrs 18-20. In a few lines: as §1
Data set [5] concerns Enterococcus faecium. Description: Antibacterial activity against Enterococcus faecium NR-31916 incubated for 18 to 20 hrs under aerobic condition by CLSI protocol based broth microdilution assay. The class given is functional. As to conditions: time hrs 18-20. Put shortly: as §1
Data set [6] relates to Enterococcus faecium. The data set is described as follows: Inhibition of carbonic anhydrase in Enterococcus faecium ATCC 700221 assessed as antibacterial activity incubated for 18 to 20 hrs in presence of 5% CO2 by CLSI protocol based broth microdilution assay. The note with it: time hrs 18-20. In a few lines: (§2)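 CLSI broth microdilution: inoculum about 5 × 10⁵ CFU/mL in trypticase soy broth with serial dilutions of agents. Paired plates incubated at 37 °C for 18–20 h, one set in ambient air ("normal"), the other under 5% CO₂. MIC is the lowest concentration completely inhibiting visible growth.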

In data set [7] the test system is Enterococcus faecium. Description: Inhibition of carbonic anhydrase in Enterococcus faecium ATCC 700221 assessed as antibacterial activity incubated for 18 to 20 hrs in presence of ambient air by CLSI protocol based broth microdilution assay. As to conditions: time hrs 18-20. Put shortly: as §2
A further data set relates to Caco-2. The data set is described as follows: Cytotoxicity against human Caco2 cells at 128 ug/ml incubated for 2 hrs by MTS assay. The class given is cell-based. The note with it: caco-2, 2 h, dose 128 µg/ml. Put shortly:
(§3)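 Caco-2 cells maintained in DMEM with 10% FBS, non-essential amino acids and penicillin-streptomycin at 37 °C, 5% CO₂. Compound exposure for 2 h in serum-free medium at several concentrations; DMSO-matched controls. Viability expressed relative to DMSO controls (mean ± SD), and CC₅₀ derived.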
(In general: Tetrazolium assays rely on reduction of a dye to a coloured formazan, in cell work by metabolically active cells.)

Data set [8] is described as follows: Apparent permeability across apical to basolateral side in human Caco2 cells. The class given is ADME, cell-based. As to conditions: caco-2. Put shortly:
(§4)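 Bi-directional Caco-2 monolayer permeability, run at Eurofins: donor at pH 6.5, receiver at pH 7.4, both A→B and B→A. Papp derived from receiver concentration at the end point, incubation time, monolayer area and mid-point donor concentration. Concentrations taken as peak areas.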
On the technique in general: Caco-2 cells form a polarised layer with tight junctions and transporters.

The test system of data set [9] is Enterococcus faecium. The data set is described as follows: Bacteriostatic activity against Enterococcus faecium ATCC 700221 assessed as reduction in bacterial burden at 5 times MIC preincubated for 24 hrs followed by replating on soya agar plates and measured after 16 hrs by time-kill assay. The class given is functional, organism-based. In a few lines: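 E. faecium ATCC 700221 overnight culture diluted in trypticase soy broth to 3.5 × 10⁶ CFU/mL. […] Samples taken at 2, 4, 6, 8, 12 and 24 h, diluted in PBS and plated on trypticase soy agar. Colonies counted after 16 h at 37 °C. Detection limit 100 CFU/mL. Two-way ANOVA with Dunnett's test.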

Data set [10] in a line: Metabolic stability in human liver microsomes assessed as compound remaining measured after 60 mins. The class given is ADME, Microsome. As to conditions: 1 h. In a few lines: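 Human liver microsomes at 0.1 mg/mL, 37 °C. Percent parent remaining at 60 min, mean of 2 replicates.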
Data set [11] has as its system Enterococcus faecium. Description: Antibacterial activity against Enterococcus faecium NR-32065 incubated for 18 to 20 hrs under aerobic condition by CLSI protocol based broth microdilution assay. The class given is functional. As to conditions: time hrs 18-20. Put shortly:
as §1

Data set [12] concerns Enterococcus faecalis. The data set is described as follows: Antibacterial activity against Enterococcus faecalis HM-334 incubated for 18 to 20 hrs under aerobic condition by CLSI protocol based broth microdilution assay. The class given is functional. As to conditions: time hrs 18-20. Put shortly:
as §1

Data set [13] deals with Enterococcus faecium. The data set is described as follows: Antibacterial activity against Enterococcus faecium NR-31914 incubated for 18 to 20 hrs under aerobic condition by CLSI protocol based broth microdilution assay. The class given is functional. The note with it: time hrs 18-20. Put shortly: as §1
Data set [14] is described as follows: Aqueous solubility of compound in pH 7.4 PBS measured at 24 hrs by HPLC analysis. The class given is physicochemical. The note with it: buffer, pH 7.4, 24 h. Put shortly: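 HPLC principal-peak area of the buffer sample compared with a 200 μM calibration standard in methanol/water 60/40.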
Data set [15] in a line: Cytotoxicity against human Caco2 cells incubated for 2 hrs by MTS assay. As to conditions: Caco-2 cells. The class given is cell-based. Put shortly: as §3
The nature of data set [16]: Half life in human liver microsomes after 60 mins. The class given is ADME, Microsome. The note with it: 1 h.
Data set [17] has as its system Enterococcus faecium. The data set is described as follows: Antibacterial activity against Enterococcus faecium NR-28978 incubated for 18 to 20 hrs under aerobic condition by CLSI protocol based broth microdilution assay. The class given is functional. The note with it: time hrs 18-20. In a few lines:
as §1

The test system of data set [18] is Enterococcus faecium. Description: Antibacterial activity against Enterococcus faecium HM968 incubated for 18 to 20 hrs under aerobic condition by CLSI protocol based broth microdilution assay. The class given is functional. The note with it: time hrs 18-20. In a few lines: as §1
Data set [19] can be described thus: Apparent permeability across basolateral to apical side in human Caco2 cells. The class given is ADME, cell-based. As to conditions: caco-2. Put shortly:
as §4

The subject of data set [20] is Enterococcus faecium. Description: Antibacterial activity against Enterococcus faecium NR-31903 incubated for 18 to 20 hrs under aerobic condition by CLSI protocol based broth microdilution assay. The class given is functional. The note with it: time hrs 18-20. Put shortly: as §1
For data set [21], the system named is Enterococcus faecium. The data set is described as follows: Antibacterial activity against Enterococcus faecium NR-31971 incubated for 18 to 20 hrs under aerobic condition by CLSI protocol based broth microdilution assay. The class given is functional. As to conditions: time hrs 18-20. In a few lines: as §1
In data set [22] the test system is Enterococcus faecium. Description: Antibacterial activity against Enterococcus faecium ATCC 700221 by CLSI protocol based assay. The class given is functional. In a few lines:
as §1

Values after ≈ are worked out from the molar mass of the structure shown. Active and inactive are the calls of the source. The rule behind the calls is not given here.

Usually MIC stands for the lowest concentration found to suppress growth. As usually defined, the solubility is the concentration that dissolves in the medium under given conditions. The low end stands for little dissolved substance, the high end for much dissolved substance. The term CC50 denotes the concentration that lowers cell viability or growth by half. High values mean lower toxicity to the cells, low ones greater toxicity to the cells. `NS(=O)(=O)c1nnc(NC(=O)CN2CCOCC2)s1`: the MIC came out at 1 µg/mL (≈ 3.25 µM) against Enterococcus faecium [1]; 4 µg/mL (≈ 13 µM) with Enterococcus faecium [2]; 1 µg/mL (≈ 3.25 µM) against Enterococcus faecium [3]; 0.5 µg/mL (≈ 1.63 µM) with Enterococcus faecalis [4]; 1 µg/mL (≈ 3.25 µM) against Enterococcus faecium [5]; 2 µg/mL (≈ 6.51 µM) against Enterococcus faecium [11]. The MIC was 4 µg/mL (≈ 13 µM) with Enterococcus faecalis [12]; 2 µg/mL (≈ 6.51 µM) in the data set with Enterococcus faecium [13]; 2 µg/mL (≈ 6.51 µM) in the data set on Enterococcus faecium [17]; 1 µg/mL (≈ 3.25 µM) in the data set on Enterococcus faecium [18]; 2 µg/mL (≈ 6.51 µM) in the data set on Enterococcus faecium [20]; 2 µg/mL (≈ 6.51 µM) against Enterococcus faecium [21]. The inhibition result in the data set with Enterococcus faecium [6] is “inactive”. Moreover, in the data set on Enterococcus faecium [7], the inhibition entry was “Active”. Also, the Activity result with Caco-2 was “Non-Toxic”. Besides, the Papp in [8] and in data set [19] was < 0.17 10^-6 cm/s each time. Further, in the data set on Enterococcus faecium [9], the result was Active. In [10], the Stabilty was 86%. Besides, the solubility in [14] came to 126.6 µM (≈ 38.9 µg/mL). This compound also gave a CC50 at 2 h in data set [15] of over 128 µg/mL. This compound returned a t1/2 in data set [16] of 4.95 h.

With `CC(=O)/N=c1/sc(S(N)(=O)=O)nn1C` [METHAZOLAMIDE], 4 µg/mL (≈ 16.9 µM) was the least that counted as inhibitory against Enterococcus faecium [22] (MIC).

`CC(=O)NC[C@H]1CN(c2ccc(N3CCOCC3)c(F)c2)C(=O)O1` [LINEZOLID]: the MIC in the data set with Enterococcus faecium [2] was determined as 0.5 µg/mL (≈ 1.48 µM); with Enterococcus faecium [3], 0.5 µg/mL (≈ 1.48 µM); against Enterococcus faecalis [4], 0.5 µg/mL (≈ 1.48 µM); with Enterococcus faecium [5], 1 µg/mL (≈ 2.96 µM); with Enterococcus faecium [11], 0.25 µg/mL (≈ 0.741 µM); against Enterococcus faecium [13], 1 µg/mL (≈ 2.96 µM). Besides, the MIC with Enterococcus faecium [17] turned out to be 1 µg/mL (≈ 2.96 µM); with Enterococcus faecium [18], 0.5 µg/mL (≈ 1.48 µM); with Enterococcus faecium [20], 1 µg/mL (≈ 2.96 µM); against Enterococcus faecium [21], 1 µg/mL (≈ 2.96 µM). Also, the outcome in the data set with Enterococcus faecium [9] was Active.
